In ChEMBL document CHEMBL1649395, “Synthesis and antibacterial activity of novel ketolides with 11,12-sulfur contained aryl alkyl side chains” (2011):
Values after ≈ are worked out from the molar mass of the structure shown.

How the values were obtained:
Format in all cases: functional
[1] = test system: Haemophilus influenzae; test: Antibacterial activity against erythromycin-susceptible Haemophilus influenzae 07O394 by broth microdilution method
Outline: (§1)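 Strains were ATCC reference strains or clinical isolates from China's national antimicrobial resistance surveillance network (MOHNARIN). In vitro activity was measured by broth microdilution following NCCLS recommendations. Results are reported as minimum inhibitory concentration (MIC) in mg/L.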

[2] = test system: Staphylococcus epidermidis; test: Antibacterial activity against methicillin-resistant Staphylococcus epidermidis 07R066 by broth microdilution method
Outline: (§2)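 Clinical isolates were supplied by China's Ministry of Health National Antimicrobial Resistance Investigation Net (MOHNARIN). Activity was reported as minimum inhibitory concentration (MIC), determined by broth microdilution following NCCLS recommendations.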

[3] = test system: Streptococcus pyogenes; test: Antibacterial activity against erythromycin-resistant Streptococcus pyogenes 01-533 by broth microdilution method; outline: as §2
[4] = test system: Streptococcus pyogenes; test: Antibacterial activity against erythromycin-susceptible Streptococcus pyogenes 07U086 by broth microdilution method; outline: as §1
[5] = test system: Streptococcus pneumoniae; test: Antibacterial activity against erythromycin-resistant Streptococcus pneumoniae 07P390 by broth microdilution method; outline: as §2
[6] = test system: Staphylococcus aureus; test: Antibacterial activity against methicillin-susceptible Staphylococcus aureus ATCC 29213 by broth microdilution method; outline: as §1
[7] = test system: Streptococcus pneumoniae; test: Antibacterial activity against erythromycin-susceptible Streptococcus pneumoniae 07H252 by broth microdilution method; outline: as §1
[8] = test system: Staphylococcus epidermidis; test: Antibacterial activity against methicillin-susceptible Staphylococcus epidermidis 07C134 by broth microdilution method; outline: as §2
[9] = test system: Staphylococcus aureus; test: Antibacterial activity against methicillin-susceptible Staphylococcus aureus ANS46 by broth microdilution method; outline: as §1
[10] = test system: Haemophilus influenzae; test: Antibacterial activity against erythromycin-susceptible Haemophilus influenzae ATCC 49247 by broth microdilution method; outline: as §1
[11] = test system: Streptococcus pyogenes; test: Antibacterial activity against erythromycin-resistant Streptococcus pyogenes 03-233 by broth microdilution method; outline: as §2
[12] = test system: Haemophilus influenzae; test: Antibacterial activity against erythromycin-susceptible Haemophilus influenzae 07O114 by broth microdilution method; outline: as §1
[13] = test system: Streptococcus pneumoniae; test: Antibacterial activity against erythromycin-susceptible Streptococcus pneumoniae ATCC 49619 by broth microdilution method; outline: as §1
[14] = test system: Streptococcus pyogenes; test: Antibacterial activity against erythromycin-susceptible Streptococcus pyogenes 07U084 by broth microdilution method; outline: as §1
[15] = test system: Staphylococcus epidermidis; test: Antibacterial activity against methicillin-resistant Staphylococcus epidermidis 07A066 by broth microdilution method; outline: as §2
[16] = test system: Streptococcus pneumoniae; test: Antibacterial activity against erythromycin-resistant Streptococcus pneumoniae 07D201 by broth microdilution method; outline: as §2
[17] = test system: Staphylococcus epidermidis; test: Antibacterial activity against methicillin-susceptible Staphylococcus epidermidis 07T202 by broth microdilution method; outline: as §1
[18] = test system: Haemophilus influenzae; test: Antibacterial activity against erythromycin-susceptible Haemophilus influenzae 07O339 by broth microdilution method; outline: as §1

Row | Compound | MIC [1] | MIC [2] | MIC [3] | MIC [4] | MIC [5] | MIC [6] | MIC [7] | MIC [8] | MIC [9] | MIC [10] | MIC [11] | MIC [12] | MIC [13] | MIC [14] | MIC [15] | MIC [16] | MIC [17] | MIC [18]
1 | CC[C@H]1OC(=O)[C@H](C)C(=O)[C@H](C)[C@@H](O[C@@H]2O[C@H](C)C[C@H](N(C)C)[C@H]2O)[C@@](C)(OC)C[C@@H](C)C(=O)[C@H](C)[C@H]2N(CCCSc3nccc(C)n3)C(=O)O[C@]12C | 8 mg/L (≈ 10.3 µM) | 0.25 mg/L (≈ 0.321 µM) | 2 mg/L (≈ 2.57 µM) | 0.125 mg/L (≈ 0.16 µM) | 0.25 mg/L (≈ 0.321 µM) | 0.5 mg/L (≈ 0.642 µM) | 8 mg/L (≈ 10.3 µM) | 0.25 mg/L (≈ 0.321 µM) | > 32 mg/L | 8 mg/L (≈ 10.3 µM) | 2 mg/L (≈ 2.57 µM) | 8 mg/L (≈ 10.3 µM) | 0.062 mg/L (≈ 0.0796 µM) | 0.125 mg/L (≈ 0.16 µM) | 0.5 mg/L (≈ 0.642 µM) | > 32 mg/L | > 32 mg/L | 8 mg/L (≈ 10.3 µM)
2 | CC[C@H]1OC(=O)[C@H](C)C(=O)[C@H](C)[C@@H](O[C@@H]2O[C@H](C)C[C@H](N(C)C)[C@H]2O)[C@@](C)(OC)C[C@@H](C)C(=O)/C(C)=C/[C@]1(C)OC(=O)NCCCSc1ncnc2[nH]ncc12 | > 16 mg/L | 0.5 mg/L (≈ 0.621 µM) | 8 mg/L (≈ 9.94 µM) | 0.25 mg/L (≈ 0.311 µM) | 16 mg/L (≈ 19.9 µM) | 0.5 mg/L (≈ 0.621 µM) | 8 mg/L (≈ 9.94 µM) | 0.5 mg/L (≈ 0.621 µM) | > 16 mg/L | > 16 mg/L | > 16 mg/L | > 16 mg/L | 0.5 mg/L (≈ 0.621 µM) | 0.25 mg/L (≈ 0.311 µM) | 0.5 mg/L (≈ 0.621 µM) | > 16 mg/L | > 16 mg/L | > 16 mg/L
3 | CC[C@H]1OC(=O)[C@H](C)C(=O)[C@H](C)[C@@H](O[C@@H]2O[C@H](C)C[C@H](N(C)C)[C@H]2O)[C@@](C)(OC)C[C@@H](C)C(=O)[C@H](C)[C@H]2N(CCCSc3nc(-c4cccnc4)c[nH]3)C(=O)O[C@]12C | 2 mg/L (≈ 2.41 µM) | 0.125 mg/L (≈ 0.151 µM) | 0.125 mg/L (≈ 0.151 µM) | 0.031 mg/L (≈ 0.0373 µM) | 0.031 mg/L (≈ 0.0373 µM) | 0.125 mg/L (≈ 0.151 µM) | 0.25 mg/L (≈ 0.301 µM) | 0.125 mg/L (≈ 0.151 µM) | > 32 mg/L | 2 mg/L (≈ 2.41 µM) | 1 mg/L (≈ 1.2 µM) | 2 mg/L (≈ 2.41 µM) | 0.062 mg/L (≈ 0.0747 µM) | 0.031 mg/L (≈ 0.0373 µM) | 0.125 mg/L (≈ 0.151 µM) | 4 mg/L (≈ 4.82 µM) | 32 mg/L (≈ 38.6 µM) | 2 mg/L (≈ 2.41 µM)
4 | CC[C@H]1OC(=O)[C@H](C)C(=O)[C@H](C)[C@@H](O[C@@H]2O[C@H](C)C[C@H](N(C)C)[C@H]2O)[C@@](C)(OC)C[C@@H](C)C(=O)/C(C)=C/[C@]1(C)OC(=O)NCCCSc1nc2ccccc2o1 | > 16 mg/L | 4 mg/L (≈ 4.98 µM) | > 16 mg/L | 2 mg/L (≈ 2.49 µM) | > 16 mg/L | 4 mg/L (≈ 4.98 µM) | 16 mg/L (≈ 19.9 µM) | 4 mg/L (≈ 4.98 µM) | > 16 mg/L | > 16 mg/L | > 16 mg/L | > 16 mg/L | 2 mg/L (≈ 2.49 µM) | 2 mg/L (≈ 2.49 µM) | 4 mg/L (≈ 4.98 µM) | > 16 mg/L | > 16 mg/L | > 16 mg/L
5 | CC[C@H]1OC(=O)[C@H](C)C(=O)[C@H](C)[C@@H](O[C@@H]2O[C@H](C)C[C@H](N(C)C)[C@H]2O)[C@@](C)(OC)C[C@@H](C)C(=O)[C@H](C)[C@H]2N(CCCSc3nncs3)C(=O)O[C@]12C | 2 mg/L (≈ 2.59 µM) | 0.5 mg/L (≈ 0.648 µM) | 1 mg/L (≈ 1.3 µM) | 0.062 mg/L (≈ 0.0804 µM) | 0.5 mg/L (≈ 0.648 µM) | 0.25 mg/L (≈ 0.324 µM) | 2 mg/L (≈ 2.59 µM) | 0.25 mg/L (≈ 0.324 µM) | > 16 mg/L | 2 mg/L (≈ 2.59 µM) | > 16 mg/L | 2 mg/L (≈ 2.59 µM) | ≤ 0.016 mg/L | 0.062 mg/L (≈ 0.0804 µM) | 0.25 mg/L (≈ 0.324 µM) | > 16 mg/L | > 16 mg/L | 2 mg/L (≈ 2.59 µM)
6 | CC[C@H]1OC(=O)[C@H](C)C(=O)[C@H](C)[C@@H](O[C@@H]2O[C@H](C)C[C@H](N(C)C)[C@H]2O)[C@](C)(OC)C[C@@H](C)C(=O)[C@H](C)[C@H]2N(CCCCn3cnc(-c4cccnc4)c3)C(=O)O[C@]12C [TELITHROMYCIN] | 4 mg/L (≈ 4.93 µM) | 0.125 mg/L (≈ 0.154 µM) | 0.25 mg/L (≈ 0.308 µM) | 0.062 mg/L (≈ 0.0764 µM) | 0.031 mg/L (≈ 0.0382 µM) | 0.125 mg/L (≈ 0.154 µM) | 0.062 mg/L (≈ 0.0764 µM) | 0.125 mg/L (≈ 0.154 µM) | > 16 mg/L | 4 mg/L (≈ 4.93 µM) | 2 mg/L (≈ 2.46 µM) | 4 mg/L (≈ 4.93 µM) | 0.031 mg/L (≈ 0.0382 µM) | 0.062 mg/L (≈ 0.0764 µM) | 0.125 mg/L (≈ 0.154 µM) | 1 mg/L (≈ 1.23 µM) | > 16 mg/L | 4 mg/L (≈ 4.93 µM)
7 | CC[C@H]1OC(=O)[C@H](C)C(=O)[C@H](C)[C@@H](O[C@@H]2O[C@H](C)C[C@H](N(C)C)[C@H]2O)[C@@](C)(OC)C[C@@H](C)C(=O)[C@H](C)[C@H]2N(CCCSc3nc(C)cc(C)n3)C(=O)O[C@]12C | 8 mg/L (≈ 10.1 µM) | 0.5 mg/L (≈ 0.63 µM) | 2 mg/L (≈ 2.52 µM) | 0.125 mg/L (≈ 0.158 µM) | 1 mg/L (≈ 1.26 µM) | 0.5 mg/L (≈ 0.63 µM) | 2 mg/L (≈ 2.52 µM) | 0.5 mg/L (≈ 0.63 µM) | > 32 mg/L | 4 mg/L (≈ 5.04 µM) | > 32 mg/L | 8 mg/L (≈ 10.1 µM) | 0.062 mg/L (≈ 0.0782 µM) | 0.125 mg/L (≈ 0.158 µM) | 0.5 mg/L (≈ 0.63 µM) | > 32 mg/L | > 32 mg/L | 4 mg/L (≈ 5.04 µM)
8 | CC[C@H]1OC(=O)[C@H](C)C(=O)[C@H](C)[C@@H](O[C@@H]2O[C@H](C)C[C@H](N(C)C)[C@H]2O)[C@@](C)(OC)C[C@@H](C)C(=O)[C@H](C)[C@H]2N(CCCSc3nnnn3C)C(=O)O[C@]12C | 8 mg/L (≈ 10.4 µM) | > 32 mg/L | 1 mg/L (≈ 1.3 µM) | 0.062 mg/L (≈ 0.0806 µM) | 0.5 mg/L (≈ 0.65 µM) | 0.25 mg/L (≈ 0.325 µM) | 8 mg/L (≈ 10.4 µM) | 0.25 mg/L (≈ 0.325 µM) | > 32 mg/L | 8 mg/L (≈ 10.4 µM) | > 32 mg/L | 8 mg/L (≈ 10.4 µM) | 0.031 mg/L (≈ 0.0403 µM) | 0.062 mg/L (≈ 0.0806 µM) | 1 mg/L (≈ 1.3 µM) | > 32 mg/L | > 32 mg/L | 8 mg/L (≈ 10.4 µM)
9 | CC[C@H]1OC(=O)[C@H](C)[C@@H](O[C@H]2C[C@@](C)(OC)[C@@H](O)[C@H](C)O2)[C@H](C)[C@@H](O[C@@H]2O[C@H](C)C[C@H](N(C)C)[C@H]2O)[C@](C)(OC)C[C@@H](C)C(=O)[C@H](C)[C@@H](O)[C@]1(C)O [CLARITHROMYCIN] | 8 mg/L (≈ 10.7 µM) | 0.125 mg/L (≈ 0.167 µM) | 2 mg/L (≈ 2.67 µM) | 0.031 mg/L (≈ 0.0414 µM) | 2 mg/L (≈ 2.67 µM) | 0.25 mg/L (≈ 0.334 µM) | 0.062 mg/L (≈ 0.0829 µM) | 0.25 mg/L (≈ 0.334 µM) | > 32 mg/L | 4 mg/L (≈ 5.35 µM) | > 32 mg/L | 4 mg/L (≈ 5.35 µM) | 0.031 mg/L (≈ 0.0414 µM) | 0.031 mg/L (≈ 0.0414 µM) | 8 mg/L (≈ 10.7 µM) | > 32 mg/L | > 32 mg/L | 8 mg/L (≈ 10.7 µM)
